ChEMBL document CHEMBL4321879, “Novel Class of Colony-Stimulating Factor 1 Receptor Kinase Inhibitors Based on an o-Aminopyridyl Alkynyl Scaffold as Potential Treatment for Inflammatory Disorders” (J Med Chem, 2020)
Calls of active or inactive are those of the source. The rule behind the calls is not given here.

Key:
[1] = target: Receptor tyrosine-protein kinase erbB-4 (Homo sapiens) (UniProt Q15303); assay: Inhibition of recombinant human N-terminal His6-tagged Erbb4 (706 to 991 residues) expressed in baculovirus infected Sf21 insect cells at 100 nM using poly (Glu, Tyr)4:1 as substrate measured after 1 hr by ELISA relative to control
Outline: (§1)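 Recombinant kinase was incubated with compound in reaction buffer containing 5 μM ATP, in wells precoated with poly(Glu,Tyr) 4:1, for 1 h at 37 °C. Phosphorylation was detected by ELISA.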

[2] = target: Ephrin type-A receptor 2 (Homo sapiens) (UniProt P29317); assay: Inhibition of recombinant human N-terminal His6-tagged EphA2 (596 to 900 residues) expressed in baculovirus infected Sf21 insect cells at 1000 nM using poly (Glu, Tyr)4:1 as substrate measured after 1 hr by ELISA relative to control; outline: as §1
Ephrin type-A receptor 2 (Homo sapiens), sequence (P29317 whole entry, the tested form may be a part): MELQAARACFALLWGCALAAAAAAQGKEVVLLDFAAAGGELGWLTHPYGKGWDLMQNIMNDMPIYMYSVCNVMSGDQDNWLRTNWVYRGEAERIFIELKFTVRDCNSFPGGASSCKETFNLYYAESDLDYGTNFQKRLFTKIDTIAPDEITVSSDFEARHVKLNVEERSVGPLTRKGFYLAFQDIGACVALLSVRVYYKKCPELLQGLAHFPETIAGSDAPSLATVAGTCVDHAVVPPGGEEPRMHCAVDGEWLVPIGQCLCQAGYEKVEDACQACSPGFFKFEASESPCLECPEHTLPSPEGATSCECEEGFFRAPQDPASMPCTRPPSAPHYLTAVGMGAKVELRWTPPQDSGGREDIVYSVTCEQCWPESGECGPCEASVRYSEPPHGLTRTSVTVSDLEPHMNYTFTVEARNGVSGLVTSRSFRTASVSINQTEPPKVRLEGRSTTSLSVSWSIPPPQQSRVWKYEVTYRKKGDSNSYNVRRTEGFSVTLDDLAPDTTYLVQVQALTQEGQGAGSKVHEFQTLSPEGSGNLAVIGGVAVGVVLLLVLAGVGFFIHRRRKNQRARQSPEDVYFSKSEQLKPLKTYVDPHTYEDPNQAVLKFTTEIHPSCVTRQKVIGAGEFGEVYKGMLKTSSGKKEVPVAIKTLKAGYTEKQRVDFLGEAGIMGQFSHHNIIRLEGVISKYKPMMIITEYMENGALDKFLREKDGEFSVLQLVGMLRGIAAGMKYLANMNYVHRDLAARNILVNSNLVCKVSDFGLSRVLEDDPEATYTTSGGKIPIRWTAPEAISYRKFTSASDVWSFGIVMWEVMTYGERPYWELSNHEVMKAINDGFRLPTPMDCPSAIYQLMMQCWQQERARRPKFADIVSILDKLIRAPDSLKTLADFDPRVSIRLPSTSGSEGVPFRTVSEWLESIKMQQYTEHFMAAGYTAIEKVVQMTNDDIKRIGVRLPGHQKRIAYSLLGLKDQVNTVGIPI

[3] = target: Tyrosine-protein kinase ABL1 (Homo sapiens) (UniProt P00519); assay: Inhibition of recombinant human N-terminal His6-tagged Abl (27 to end residues) expressed in baculovirus infected Sf21 insect cells at 1000 nM using poly (Glu, Tyr)4:1 as substrate measured after 1 hr by ELISA relative to control; outline: as §1
[4] = Elimination half life in Sprague-Dawley rat at 2 mg/kg, iv administered […] by LC-MS/MS analysis; type: ADME, organism-based; settings: in vivo, read-out: beta t1/2 (converted)
Outline: (§2)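 Male SD rats (200 ± 20 g) were fasted 12 h with free access to water, n = 3 per group. One group received 2 mg/kg iv in DMSO/EtOH/PEG300/saline (5/5/40/50). The other received 5 mg/kg by oral gavage in DMSO/HPMC (5/95). Femoral-vein plasma was taken at 15–1440 min, methanol-precipitated with internal standard, and measured by LC–MS/MS. Noncompartmental analysis; AUC by trapezoidal method.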

[5] = target: Insulin receptor (Homo sapiens) (UniProt P06213); assay: Inhibition of recombinant human N-terminal His6-tagged IR (1005 to 1310 residues) expressed in baculovirus infected Sf21 insect cells at 100 nM using poly (Glu, Tyr)4:1 as substrate measured after 1 hr by ELISA relative to control
Outline: (§3)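 ELISA kinase assay: recombinant kinase added to wells precoated with poly(Glu,Tyr)4:1 and incubated with compound in reaction buffer containing 5 μM ATP, 37 °C for 1 h; wells then washed before antibody detection.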

[6] = target: Insulin-like growth factor 1 receptor (Homo sapiens) (UniProt P08069); assay: Inhibition of recombinant human N-terminal His6-tagged IGF1R (959 to end residues) expressed in baculovirus infected Sf21 insect cells at 1000 nM using poly (Glu, Tyr)4:1 as substrate measured after 1 hr by ELISA relative to control; outline: as §3
[7] = target: Focal adhesion kinase 1 (Homo sapiens) (UniProt Q05397); assay: Inhibition of recombinant human N-terminal His6-tagged FAK (411 to 686 residues) expressed in baculovirus infected Sf21 insect cells at 1000 nM using poly (Glu, Tyr)4:1 as substrate measured after 1 hr by ELISA relative to control; outline: as §1
Focal adhesion kinase 1 (Homo sapiens), sequence (Q05397 2-1052 limits assumed): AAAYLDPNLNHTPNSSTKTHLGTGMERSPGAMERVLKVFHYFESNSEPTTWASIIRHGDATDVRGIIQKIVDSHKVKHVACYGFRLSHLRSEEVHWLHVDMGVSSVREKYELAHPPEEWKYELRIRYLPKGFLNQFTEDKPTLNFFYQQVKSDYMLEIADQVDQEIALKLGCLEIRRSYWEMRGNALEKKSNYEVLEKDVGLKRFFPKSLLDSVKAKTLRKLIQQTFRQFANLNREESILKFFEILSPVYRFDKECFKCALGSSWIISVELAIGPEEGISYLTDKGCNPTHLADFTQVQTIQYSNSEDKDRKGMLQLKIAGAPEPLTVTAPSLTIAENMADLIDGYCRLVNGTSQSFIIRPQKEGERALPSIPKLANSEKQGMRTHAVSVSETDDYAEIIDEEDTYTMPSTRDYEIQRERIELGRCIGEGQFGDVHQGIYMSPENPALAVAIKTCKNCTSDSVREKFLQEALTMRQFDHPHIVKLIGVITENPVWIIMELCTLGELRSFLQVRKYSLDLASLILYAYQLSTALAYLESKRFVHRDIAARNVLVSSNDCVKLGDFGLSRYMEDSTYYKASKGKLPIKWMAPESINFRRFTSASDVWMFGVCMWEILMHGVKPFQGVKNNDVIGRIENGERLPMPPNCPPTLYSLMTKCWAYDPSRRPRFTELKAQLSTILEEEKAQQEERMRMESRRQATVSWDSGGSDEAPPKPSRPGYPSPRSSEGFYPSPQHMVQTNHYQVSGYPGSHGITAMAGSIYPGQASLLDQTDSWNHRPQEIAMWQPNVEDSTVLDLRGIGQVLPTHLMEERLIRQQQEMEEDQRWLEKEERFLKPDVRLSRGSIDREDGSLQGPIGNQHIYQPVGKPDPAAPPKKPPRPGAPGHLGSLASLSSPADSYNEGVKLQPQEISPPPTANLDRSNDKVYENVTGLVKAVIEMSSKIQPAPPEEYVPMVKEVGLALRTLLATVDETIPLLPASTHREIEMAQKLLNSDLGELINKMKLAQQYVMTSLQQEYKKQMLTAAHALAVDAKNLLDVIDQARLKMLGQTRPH

Mus musculus [8] = assay: Antiinflammatory activity in BALB/c mouse assessed as reduction in LPS-induced TNFalpha production at 20 to 40 mg/kg, po pretreated for 4 hrs followed by LPS-stimulation and measured after 1.5 hrs by ELISA; type: functional, organism-based
Outline: (§4)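 Female BALB/c mice, 8 weeks old, n = 6 per group, dosed orally at 20 or 40 mg/kg in 0.5% CMC-Na/0.25% Tween-80 4 h before ip LPS 5 mg/kg. Orbital-sinus blood was taken at 1.5 h (TNF-α) and 3 h (IL-6). Serum cytokines measured by ELISA. Mean ± SEM, one-way ANOVA with Dunnett's test.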

[9] = AUC (0 to t) in Sprague-Dawley rat at 2 mg/kg, iv administered […] by LC-MS/MS analysis; type: ADME, organism-based; settings: in vivo; outline: as §2
[10] = target: Vascular endothelial growth factor receptor 2 (Homo sapiens) (UniProt P35968); assay: Inhibition of recombinant human VEGFR2 (D1-7) expressed in Spodoptera frugiperda insect cells at 10 nM using poly (Glu, Tyr)4:1 as substrate measured after 1 hr by ELISA relative to control; outline: as §3
Vascular endothelial growth factor receptor 2 (Homo sapiens), sequence (P35968 whole entry): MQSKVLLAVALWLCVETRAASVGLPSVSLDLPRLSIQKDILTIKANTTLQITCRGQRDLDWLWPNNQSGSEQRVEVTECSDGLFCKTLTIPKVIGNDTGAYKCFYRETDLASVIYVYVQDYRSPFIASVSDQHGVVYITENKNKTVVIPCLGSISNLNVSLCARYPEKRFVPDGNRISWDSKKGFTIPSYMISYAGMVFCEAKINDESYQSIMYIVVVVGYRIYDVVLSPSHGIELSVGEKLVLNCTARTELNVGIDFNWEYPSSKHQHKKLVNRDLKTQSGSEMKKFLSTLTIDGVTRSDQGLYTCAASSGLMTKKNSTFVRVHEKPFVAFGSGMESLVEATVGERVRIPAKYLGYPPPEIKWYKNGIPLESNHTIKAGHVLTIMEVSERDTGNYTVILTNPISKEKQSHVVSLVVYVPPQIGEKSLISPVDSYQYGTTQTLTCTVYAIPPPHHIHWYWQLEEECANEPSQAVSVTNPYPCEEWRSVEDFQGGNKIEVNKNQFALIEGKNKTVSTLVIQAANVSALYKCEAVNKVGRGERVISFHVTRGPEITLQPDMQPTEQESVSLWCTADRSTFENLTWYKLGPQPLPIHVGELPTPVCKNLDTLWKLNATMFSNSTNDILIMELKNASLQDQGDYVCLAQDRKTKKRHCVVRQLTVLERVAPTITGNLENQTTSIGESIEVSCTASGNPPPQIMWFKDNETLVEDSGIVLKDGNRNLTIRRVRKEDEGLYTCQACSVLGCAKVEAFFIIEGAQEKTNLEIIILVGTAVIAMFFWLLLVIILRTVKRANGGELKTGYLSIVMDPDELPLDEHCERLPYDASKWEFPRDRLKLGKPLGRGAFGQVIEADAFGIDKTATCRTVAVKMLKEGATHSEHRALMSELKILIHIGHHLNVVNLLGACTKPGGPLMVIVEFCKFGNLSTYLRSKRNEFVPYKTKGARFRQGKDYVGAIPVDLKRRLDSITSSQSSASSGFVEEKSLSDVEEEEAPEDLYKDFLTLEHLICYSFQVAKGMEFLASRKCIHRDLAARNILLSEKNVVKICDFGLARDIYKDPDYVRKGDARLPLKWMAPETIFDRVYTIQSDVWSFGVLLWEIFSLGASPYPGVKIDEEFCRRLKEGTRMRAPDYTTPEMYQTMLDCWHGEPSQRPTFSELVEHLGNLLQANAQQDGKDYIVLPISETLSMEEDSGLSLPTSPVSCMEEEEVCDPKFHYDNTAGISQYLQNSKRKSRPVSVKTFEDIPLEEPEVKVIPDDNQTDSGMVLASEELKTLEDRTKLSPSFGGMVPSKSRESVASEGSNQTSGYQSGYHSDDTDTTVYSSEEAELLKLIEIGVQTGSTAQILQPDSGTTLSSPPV

c-KIT = c-KIT (Homo sapiens, UniProt P10721); assay: Inhibition of recombinant human N-terminal GST-tagged c-KIT (544 to end residues) expressed in baculovirus infected Sf21 insect cells at 10 nM using poly (Glu, Tyr)4:1 as substrate measured after 1 hr by ELISA relative to control; settings: probe poly (Glu, Tyr)4:1; outline: as §1
FLT3 = FLT3 (Homo sapiens, UniProt P36888); assay: Inhibition of recombinant human N-terminal GST-tagged FLT3 (564 to end residues) expressed in Sf21 insect cells at 100 nM using poly (Glu, Tyr)4:1 as substrate measured after 1 hr by ELISA relative to control; settings: probe poly (Glu, Tyr)4:1; outline: as §1
FLT3, sequence (P36888 whole entry, the tested form may be a part): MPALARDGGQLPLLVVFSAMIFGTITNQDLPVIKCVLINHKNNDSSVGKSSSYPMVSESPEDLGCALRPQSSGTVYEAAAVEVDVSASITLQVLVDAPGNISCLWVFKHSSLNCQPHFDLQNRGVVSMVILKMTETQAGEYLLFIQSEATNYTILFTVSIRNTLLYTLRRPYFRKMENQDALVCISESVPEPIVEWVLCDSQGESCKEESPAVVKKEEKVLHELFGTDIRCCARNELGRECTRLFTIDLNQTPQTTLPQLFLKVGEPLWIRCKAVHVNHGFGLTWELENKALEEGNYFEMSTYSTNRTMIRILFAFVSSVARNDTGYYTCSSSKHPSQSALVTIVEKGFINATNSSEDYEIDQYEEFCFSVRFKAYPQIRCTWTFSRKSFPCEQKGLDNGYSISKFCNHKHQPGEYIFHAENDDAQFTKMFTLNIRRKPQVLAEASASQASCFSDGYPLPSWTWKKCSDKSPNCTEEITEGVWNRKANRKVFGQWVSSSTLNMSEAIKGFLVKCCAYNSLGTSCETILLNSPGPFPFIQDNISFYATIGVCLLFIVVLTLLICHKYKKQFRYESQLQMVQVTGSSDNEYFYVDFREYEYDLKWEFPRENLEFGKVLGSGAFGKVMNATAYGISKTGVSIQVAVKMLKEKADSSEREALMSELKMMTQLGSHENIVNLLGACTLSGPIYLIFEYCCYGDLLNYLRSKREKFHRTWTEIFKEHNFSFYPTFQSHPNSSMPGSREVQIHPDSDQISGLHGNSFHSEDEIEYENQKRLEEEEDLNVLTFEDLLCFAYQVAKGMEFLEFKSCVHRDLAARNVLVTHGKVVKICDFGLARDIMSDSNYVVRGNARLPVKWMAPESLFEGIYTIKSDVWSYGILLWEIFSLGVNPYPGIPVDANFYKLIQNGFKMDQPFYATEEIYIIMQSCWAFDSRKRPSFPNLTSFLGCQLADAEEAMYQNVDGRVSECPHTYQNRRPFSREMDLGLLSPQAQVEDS

[11] = target: Tyrosine-protein kinase ITK/TSK (Homo sapiens) (UniProt Q08881); assay: Inhibition of recombinant human N-terminal His6-tagged ITK (352 to 617 residues) expressed in baculovirus infected Sf21 insect cells at 1000 nM using poly (Glu, Tyr)4:1 as substrate measured after 1 hr by ELISA relative to control; outline: as §3
Tyrosine-protein kinase ITK/TSK (Homo sapiens), sequence (Q08881 whole entry, the tested form may be a part): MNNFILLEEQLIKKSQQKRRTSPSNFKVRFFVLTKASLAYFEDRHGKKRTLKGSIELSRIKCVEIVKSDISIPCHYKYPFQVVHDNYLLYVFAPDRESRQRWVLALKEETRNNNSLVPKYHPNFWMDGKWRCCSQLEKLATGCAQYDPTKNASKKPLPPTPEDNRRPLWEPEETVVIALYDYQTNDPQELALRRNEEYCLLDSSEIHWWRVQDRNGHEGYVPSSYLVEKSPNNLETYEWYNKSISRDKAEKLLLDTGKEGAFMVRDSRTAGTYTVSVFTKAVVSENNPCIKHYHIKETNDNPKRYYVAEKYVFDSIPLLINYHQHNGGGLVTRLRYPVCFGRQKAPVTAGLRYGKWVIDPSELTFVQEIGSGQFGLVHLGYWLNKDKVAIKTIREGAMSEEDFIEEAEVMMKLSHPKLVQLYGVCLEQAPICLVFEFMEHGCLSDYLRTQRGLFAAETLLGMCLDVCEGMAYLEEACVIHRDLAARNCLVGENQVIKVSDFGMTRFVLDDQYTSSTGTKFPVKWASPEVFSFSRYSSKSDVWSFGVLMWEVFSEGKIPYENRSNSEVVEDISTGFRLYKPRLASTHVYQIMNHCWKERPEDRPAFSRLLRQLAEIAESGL

Mus musculus [12] = assay: Antiinflammatory activity in BALB/c mouse assessed as reduction in LPS-induced IL6 production at 20 to 40 mg/kg, po pretreated for 4 hrs followed by LPS-stimulation and measured after 3 hrs by ELISA; type: functional, organism-based; outline: as §4
[13] = target: Platelet-derived growth factor receptor beta (Homo sapiens) (UniProt P09619); assay: Inhibition of recombinant human N-terminal His6-tagged PDGFRbeta (557 to end residues) expressed in baculovirus infected Sf21 insect cells at 100 nM using poly (Glu, Tyr)4:1 as substrate measured after 1 hr by ELISA relative to control; outline: as §3
[14] = MRT (infinity) in Sprague-Dawley rat at 2 mg/kg, iv administered […] by LC-MS/MS analysis; type: ADME, organism-based; settings: in vivo
Outline: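 Male SD rats (200 ± 20 g), fasted 12 h, n = 3; single intravenous dose of 2 mg/kg in DMSO/EtOH/PEG300/saline (5/5/40/50). Femoral vein blood at 15–1440 min; plasma precipitated with methanol containing internal standard, assayed by LC–MS/MS; noncompartmental analysis (MRT = AUMC/AUC, Vss = CL × MRT).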

[15] = Elimination half life in Sprague-Dawley rat at 5 mg/kg, po administered via gavage by LC-MS/MS analysis; type: ADME, organism-based; settings: in vivo, read-out: beta t1/2 (converted); outline: as §2
[16] = target: Voltage-gated inwardly rectifying potassium channel KCNH2 (Homo sapiens, UniProt Q12809); assay: Inhibition of human ERG by Qpatch automatic patch-clamp assays
[17] = Oral bioavailability in Sprague-Dawley rat at 5 mg/kg administered via gavage by LC-MS/MS analysis; type: ADME, organism-based; settings: in vivo
Outline: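 Male SD rats (n = 3 per route), fasted 12 h; 5 mg/kg oral gavage (DMSO/HPMC 5/95) versus 2 mg/kg iv (DMSO/EtOH/PEG300/saline). Plasma sampled 15–1440 min, LC–MS/MS; F = AUC0–∞(oral)/AUC0–∞(iv) × dose(iv)/dose(oral) × 100%.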

Cc1ccc(C(=O)Nc2ccc(Cl)cc2)cc1C#Cc1cc(-c2cnn(C)c2)cnc1N
inhibition [1]: 6.6%
inhibition [2]: 92.3%
inhibition [3]: 98.3%
half-life [4]: 3.33 h
inhibition [5]: 2.1%
inhibition [6]: 0%
inhibition [7]: 10.8%
Activity (Mus musculus [8]): Active
AUC(0-t) [9]: 729 ng·h/mL
inhibition [10]: 23.2%
inhibition at 1 h, 0.01 µM (c-KIT): 70.4%
inhibition at 1 h, 0.1 µM (FLT3): 0%
inhibition [11]: 7.4%
Activity (Mus musculus [12]): Active
inhibition [13]: 70.5%
MRT inf [14]: 2.3 h
half-life [15]: 2.21 h
IC50 [16]: > 40 µM
bioavailability [17]: 34.8%
